High-throughput results from PubChem.
An excerpt weighted towards active compounds, which were near 1.3% of everything screened.
MT1-MMP act inh: MT1-MMP (human) activation inhibition; P50281; AID 651647; GFP/RFP ratio change, % at 20 µM; HT1080 RFP-PRO-GFP cells, GFP/RFP ratio fluorescence, overnight; percent of plate control window, DMSO zero; 360,000 tested, 0.061% active;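 active = GFP/RFP ratio change of at least 30% with cell ATP level not reduced by more than half and red fluorescence within 50% of control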
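Test system: HT1080 RFP-PRO-GFP cells; Benchmarks: DMSO and RFP-L50D-GFP cell wells; Timing: cells overnight before dosing, compound overnight, 37 °C, 5% CO2; Compound: one 20 µM compound dose with 1% DMSO; Read-out: GFP/RFP fluorescence ratio.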
Efflux pump inh: inhibitors of Candida antifungal efflux pumps expressed in yeast. AID 485275. inhibition, % at 10 µM. 330,000 tested, 0.44% active. S. cerevisiae Candida pump triplex, Nile Red efflux;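 active = plate passing quality check with inhibition over a set limit, or well fluorescence over plate mean plus 4 SD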;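 note: Nile Red retained in pooled yeast measured as flow cytometry median fluorescence; 0% = buffer negative control and 100% = Enniatin B positive control; higher means more Nile Red kept so more efflux inhibition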
H9c2 TAG inh: reduces triacylglycerol accumulation in H9c2 cells; 230,000 tested, 0.66% active; inhibition, % at 12.5 µM; Nile Red lipid (TAG) fluorescence; cells loaded with 200 µM oleic acid;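 active = pattern-corrected inhibition of lipid staining of at least 50% with the nuclear-stain viability signal not falling by more than 50%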;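 note: 0% = DMSO wells and 100% = triacsin C control wells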
HGIII-sPLA2 inh: Blocks human group III sPLA2 activity. QFRET BODIPY PC-A2 liposome hydrolysis, fluorescence. inhibition, % at 12.2 µM. 370,000 tested, 0.56% active. AID 743126;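 active = inhibition above mean plus 3 SD of compounds lying within the high and low control bounds, cut at about 19% in these data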;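 note: 0% = median of test compound wells and 100% = no enzyme DMSO wells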
Target sequence (Q9NZ20 whole entry, looked up): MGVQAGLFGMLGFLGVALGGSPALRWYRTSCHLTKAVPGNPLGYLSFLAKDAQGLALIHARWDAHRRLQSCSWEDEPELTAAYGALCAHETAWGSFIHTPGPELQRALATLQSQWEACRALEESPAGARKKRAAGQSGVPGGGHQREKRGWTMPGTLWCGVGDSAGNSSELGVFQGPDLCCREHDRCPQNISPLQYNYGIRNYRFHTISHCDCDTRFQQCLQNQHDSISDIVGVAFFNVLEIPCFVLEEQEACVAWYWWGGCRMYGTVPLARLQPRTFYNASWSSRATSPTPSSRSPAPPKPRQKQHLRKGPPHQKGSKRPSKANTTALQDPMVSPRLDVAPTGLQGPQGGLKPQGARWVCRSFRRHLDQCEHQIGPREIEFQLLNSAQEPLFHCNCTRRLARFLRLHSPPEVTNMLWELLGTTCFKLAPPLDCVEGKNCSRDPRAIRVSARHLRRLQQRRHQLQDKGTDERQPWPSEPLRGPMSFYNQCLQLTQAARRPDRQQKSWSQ
H9c2 TAG conf: triacylglycerol accumulation inhibition, confirmation. inhibition, % at 12.5 µM. shares compounds with H9c2 TAG inh. H9c2 lipid accumulation, Nile Red fluorescence; cells loaded with 200 µM oleic acid. 990 tested, 71% active;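 active = mean inhibition across replicates of 40% or more; inactive = mean inhibition below 40%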;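 note: plate controls were DMSO only wells for no effect and Triacsin C treated wells for full effect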
Starred values were filed as active, the others as inactive.

Screening O=C(NCc1ccco1)C1CCCN(S(=O)(=O)c2cccs2)C1 (configuration not stated) returned HGIII-sPLA2 inh -1.
C=CCc1c(C)nc(-c2ccccc2)nc1N/N=C/c1ccncc1 was read as MT1-MMP act inh -3, Efflux pump inh 0, H9c2 TAG inh 65*, HGIII-sPLA2 inh -1 and H9c2 TAG conf 28.
Screening COc1ccc(NC(=O)C2(C)Cc3c(-c4cccc(C(N)=O)c4)ccnc3O2)cn1 (configuration not stated) returned MT1-MMP act inh 4, H9c2 TAG inh 50*, HGIII-sPLA2 inh -1 and H9c2 TAG conf 55*.
`CCOC(=O)c1c(C)[nH]c(C(=O)OCC(=O)NCCc2ccc(OCC)c(OCC)c2)c1C` gave MT1-MMP act inh -7, Efflux pump inh 0, H9c2 TAG inh 57*, HGIII-sPLA2 inh -4 and H9c2 TAG conf 63*.
For CC1(C(=O)Nc2ccc3c(c2)OCCO3)CCN1C(=O)c1ccco1 (configuration not stated) the results were MT1-MMP act inh 3, H9c2 TAG inh 11 and HGIII-sPLA2 inh -5.
For O=C(NCCN1CCOCC1)c1cccc(S(=O)(=O)N2CCCCC2)c1 the results were MT1-MMP act inh 0, Efflux pump inh 1, H9c2 TAG inh -6 and HGIII-sPLA2 inh 3.
`COc1cccc(/C=N/Nc2nc3ccccc3[nH]2)c1OC` gave MT1-MMP act inh 6, Efflux pump inh 0, H9c2 TAG inh 3 and HGIII-sPLA2 inh 6.
CCN(CC)CCNc1nc2cc(OC)c(OC)cc2c2nc(-c3ccccc3)nn12 was read as MT1-MMP act inh 9, Efflux pump inh 0, H9c2 TAG inh 64*, HGIII-sPLA2 inh -12 and H9c2 TAG conf 46*.
Nc1nonc1-n1nnc(C(=O)N/N=C/c2ccc(OCc3ccccc3)cc2)c1COc1ccc(F)cc1 was read as MT1-MMP act inh -7, Efflux pump inh 0, H9c2 TAG inh 27 and HGIII-sPLA2 inh -5.
Screening CCOC(=O)N1CCC(N2Cc3cccc(C(=O)Nc4ccc(CC)cc4)c3C2=O)CC1 returned MT1-MMP act inh -33, Efflux pump inh 0, H9c2 TAG inh 70*, HGIII-sPLA2 inh -1 and H9c2 TAG conf 27.
Screening NC(Cc1ccc(C(F)(F)F)cc1)c1csc(NC(=O)Nc2ccccc2)n1 (configuration not stated) returned MT1-MMP act inh 10, H9c2 TAG inh 28 and HGIII-sPLA2 inh 7.
Nc1[nH]c2cc(C(F)(F)F)ccc2c1C(=O)N1CCN(CCc2ccccc2)CC1 was read as HGIII-sPLA2 inh -17.
Cc1ccc(NC(=O)c2cccc(S(=O)(=O)N3CCN(c4ccccc4)CC3)c2)nc1 was read as MT1-MMP act inh -4, Efflux pump inh 0, H9c2 TAG inh -4 and HGIII-sPLA2 inh 7.
Screening O=C(COC(=O)c1ccccc1O)NC12CC3CC(CC(C3)C1)C2 returned MT1-MMP act inh 6, Efflux pump inh 0, H9c2 TAG inh -10 and HGIII-sPLA2 inh -14.
CC1(C(=O)NCc2ccco2)Cc2c(-c3cccc(C(F)(F)F)c3)ccnc2O1 (configuration not stated) was read as MT1-MMP act inh 12, H9c2 TAG inh 54*, HGIII-sPLA2 inh -2 and H9c2 TAG conf 46*.
Screening CCCNC(=O)C1(C)CCN(Cc2ccc(OC)c3ccccc23)C1 (configuration not stated) returned MT1-MMP act inh 4, H9c2 TAG inh 6 and HGIII-sPLA2 inh 9.
O=C(COC(=O)c1ccccc1)NCC1COc2ccccc2O1 (configuration not stated) was read as MT1-MMP act inh 3, H9c2 TAG inh 4 and HGIII-sPLA2 inh -3.
CCCCOC(=O)c1ccccc1N1C(=O)C2C3CCC(C3)C2C1=O (configuration not stated) was read as MT1-MMP act inh 1, Efflux pump inh 0 and HGIII-sPLA2 inh 19.
For Cc1c(Br)c([N+](=O)[O-])nn1CC(=O)N1CCN(C23CC4CC(CC(C4)C2)C3)CC1 the results were MT1-MMP act inh 3, Efflux pump inh 0 and HGIII-sPLA2 inh -6.
Screening CC(C)CC(N)c1csc(Nc2ccc(C(=O)c3ccccc3)cc2)n1 (configuration not stated) returned MT1-MMP act inh -7, H9c2 TAG inh 35 and HGIII-sPLA2 inh 9.
`C=CCCC(=O)N1CCC(C(=O)NCC2COc3ccccc3O2)CC1` (configuration not stated) gave HGIII-sPLA2 inh 0.
Screening O=C(NCC(c1ccco1)N1CCCC1)c1ccccc1F (configuration not stated) returned MT1-MMP act inh -3, Efflux pump inh 0 and HGIII-sPLA2 inh -3.
For CCC(=NCCc1c(C)[nH]c2ccc(OC(F)(F)F)cc12)C1=C(O)CC(c2ccccc2)CC1=O (configuration not stated) the results were MT1-MMP act inh -9, Efflux pump inh 0, H9c2 TAG inh 51*, HGIII-sPLA2 inh -6 and H9c2 TAG conf 72*.
Cc1ccc([N+](=O)[O-])cc1N/C=C1\CCCCC1=O was read as MT1-MMP act inh -2, Efflux pump inh 0, H9c2 TAG inh -16 and HGIII-sPLA2 inh -30.
Screening COc1cc(OC)c2c(-c3ccccc3)cc(=O)oc2c1C(CCN1CCCC(C)C1)c1ccc2c(c1)OCO2 (configuration not stated) returned MT1-MMP act inh 5, Efflux pump inh 0, H9c2 TAG inh 69*, HGIII-sPLA2 inh -8 and H9c2 TAG conf 51*.
`CCOc1c(Cl)cc(/C=C/C(=O)N(CC)CC(=O)NCc2cccs2)cc1OC` gave MT1-MMP act inh 0, Efflux pump inh 0, H9c2 TAG inh 59*, HGIII-sPLA2 inh -11 and H9c2 TAG conf 43*.
For CCC(C)(C)NC(=O)C(c1ccccc1F)N(Cc1ccco1)C(=O)c1csnn1 (configuration not stated) the results were MT1-MMP act inh -3, Efflux pump inh 0, H9c2 TAG inh 53*, HGIII-sPLA2 inh 0 and H9c2 TAG conf 19.
For NC(=O)c1cccc(-c2ccnc3c2CC(C(=O)NCc2ccccc2)O3)c1 (configuration not stated) the results were MT1-MMP act inh 19, H9c2 TAG inh 50*, HGIII-sPLA2 inh 11 and H9c2 TAG conf 54*.
Cc1ccc2nc(NC(=O)CN(C)S(=O)(=O)c3cccc4nsnc34)sc2c1 was read as MT1-MMP act inh 4, Efflux pump inh 0, H9c2 TAG inh 71*, HGIII-sPLA2 inh 0 and H9c2 TAG conf 65*.
COc1cccc(-c2nnc(SCC(=O)Nc3cc(C)ccc3OC)n2N)c1 was read as MT1-MMP act inh -1, Efflux pump inh 0, H9c2 TAG inh 53*, HGIII-sPLA2 inh -6 and H9c2 TAG conf 26.
`COC(=O)Cc1ccc(NC(=S)N2CCN(c3ccc(F)cc3)CC2)cc1` gave MT1-MMP act inh -5, Efflux pump inh 0 and HGIII-sPLA2 inh 5.
CC(C)Cc1nc2sc3c(NCc4ccco4)ncnc3c2c2c1COC(C)(C)C2 was read as MT1-MMP act inh -5, Efflux pump inh 0, H9c2 TAG inh 54*, HGIII-sPLA2 inh 0 and H9c2 TAG conf 47*.
For O=C(Nc1ccc(Oc2ccccc2)cc1)c1ccc2sc([C@H]3C[C@H](O)[C@@H](CO)O3)nc2c1 the results were MT1-MMP act inh -4, H9c2 TAG inh 5 and HGIII-sPLA2 inh -37.
